Assay results: ChEMBL document CHEMBL1140884, “Oligodeoxyribonucleotide-based antagonists for Toll-like receptors 7 and 9” (2009)
Active and inactive are the calls of the source. The rule behind the calls is not given here.

How the values were obtained:
Mus musculus [1] = test: Induction of cytokine KC secretion in C57BL/6 mouse at 0.25 mg/kg, sc; type: functional, organism-based; parameters: dose 0.25 mg/kg
Procedure, shortened: (§1)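 Female C57BL/6 mice, 6–8 weeks old (n=3), were injected sc with single compounds at 0.25 or 20 mg/kg. Serum was collected by retro-orbital bleed 2 h later and cytokines were measured by Luminex mouse 20-plex assay.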

Mus musculus [2] = test: Induction of IL10 secretion in C57BL/6 mouse at 0.25 mg/kg, sc; type: functional, organism-based; parameters: dose 0.25 mg/kg; procedure, shortened: as §1
[3] = biological target: T1, Toll-like receptor 9 (Mus musculus) (UniProt Q9EQU3); test: Agonist activity at TLR9 in mouse J774 cells assessed as of NF-kappaB activation; type: functional, cell-based
T1 sequence (whole entry): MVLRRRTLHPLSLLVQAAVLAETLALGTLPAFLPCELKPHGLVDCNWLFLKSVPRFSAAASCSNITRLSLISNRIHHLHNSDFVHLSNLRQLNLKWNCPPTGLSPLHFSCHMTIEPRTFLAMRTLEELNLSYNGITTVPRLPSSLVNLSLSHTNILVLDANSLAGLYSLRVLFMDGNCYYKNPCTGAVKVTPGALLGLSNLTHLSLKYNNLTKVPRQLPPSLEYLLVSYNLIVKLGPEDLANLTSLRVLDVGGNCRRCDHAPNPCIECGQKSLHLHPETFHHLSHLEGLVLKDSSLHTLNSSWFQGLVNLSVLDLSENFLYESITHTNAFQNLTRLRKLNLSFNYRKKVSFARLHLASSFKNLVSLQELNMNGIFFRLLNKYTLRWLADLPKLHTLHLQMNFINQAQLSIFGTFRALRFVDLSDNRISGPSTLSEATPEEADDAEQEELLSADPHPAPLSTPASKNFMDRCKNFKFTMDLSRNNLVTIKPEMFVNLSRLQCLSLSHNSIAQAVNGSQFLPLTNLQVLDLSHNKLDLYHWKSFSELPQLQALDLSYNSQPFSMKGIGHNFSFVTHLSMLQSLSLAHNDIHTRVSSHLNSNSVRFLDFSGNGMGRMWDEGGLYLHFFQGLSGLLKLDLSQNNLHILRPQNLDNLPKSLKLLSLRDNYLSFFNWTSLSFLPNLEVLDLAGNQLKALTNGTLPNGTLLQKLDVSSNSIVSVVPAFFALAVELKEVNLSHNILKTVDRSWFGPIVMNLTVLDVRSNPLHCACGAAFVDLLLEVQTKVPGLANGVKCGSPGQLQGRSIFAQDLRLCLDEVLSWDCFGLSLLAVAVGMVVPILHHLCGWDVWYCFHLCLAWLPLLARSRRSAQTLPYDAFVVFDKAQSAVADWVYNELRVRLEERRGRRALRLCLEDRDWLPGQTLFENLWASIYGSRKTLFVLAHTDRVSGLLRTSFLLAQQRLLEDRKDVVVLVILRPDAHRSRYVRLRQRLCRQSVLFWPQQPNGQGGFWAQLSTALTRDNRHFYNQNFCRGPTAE
Procedure, shortened: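 Murine J774 macrophages grown in DMEM with 10% FBS and plated at 5×10^6 cells/well. Nuclear extracts taken 1 h after agonist addition. NF-κB detected by EMSA on native polyacrylamide gels with autoradiography.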

Mus musculus [4] = test: Induction of cytokine MCP1 secretion in C57BL/6 mouse at 0.25 mg/kg, sc; type: functional, organism-based; parameters: dose 0.25 mg/kg; procedure, shortened: as §1
Mus musculus [5] = test: Induction of cytokine MIG secretion in C57BL/6 mouse at 0.25 mg/kg, sc; type: functional, organism-based; parameters: dose 0.25 mg/kg; procedure, shortened: as §1
[6] = biological target: T1, Toll-like receptor 9 (Mus musculus); test: Agonist activity at mouse TLR9 expressed in HEK293 cells assessed as activation of NF-kappaB at 10 ug/mL by SEAP reporter gene assay; type: functional, cell-based
Procedure, shortened: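 HEK293 cells stably expressing mouse TLR9 were transiently transfected with a SEAP reporter for 6 h. Compounds were added at 10 µg/mL for 18 h. SEAP was read with Quanti-Blue substrate and expressed as fold change in NF-κB activity.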

Mus musculus [7] = test: Induction of IL6 secretion in C57BL/6 mouse at 0.25 mg/kg, sc; type: functional, organism-based; parameters: dose 0.25 mg/kg; procedure, shortened: as §1
Mus musculus [8] = test: Induction of IP10 secretion in C57BL/6 mouse at 0.25 mg/kg, sc; type: functional, organism-based; parameters: dose 0.25 mg/kg; procedure, shortened: as §1
Mus musculus [9] = test: Induction of IL12 secretion in C57BL/6 mouse at 0.25 mg/kg, sc; type: functional, organism-based; parameters: dose 0.25 mg/kg; procedure, shortened: as §1
PBMC = test: Inhibition of 5'-TCTGTCRTTCT-X-TCTTRCTGTCT-5'-induced human PBMC proliferation treated 72 hrs before induction; type: functional, cell-based
[10] = biological target: T1, Toll-like receptor 9 (Mus musculus); test: Antagonist activity at mouse TLR9 expressed in HEK293 cells assessed as inhibition of 5'-CTATCTGTCGTTCTCTGT-3'-induced NF-kappaB activation by SEAP reporter gene assay; type: functional, cell-based
Procedure, shortened: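 Mouse TLR9-HEK293 cells were transfected with a SEAP reporter for 6 h. They were then stimulated for 18 h with agonist (0.25 or 0.5 µg/mL) plus increasing antagonist concentrations or set agonist:antagonist ratios. Quanti-Blue read-out, reported as % NF-κB activity with agonist alone as 100%.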

Mus musculus [11] = test: Inhibition of 5'-TCTGACRTTCT-X-TCTTRCAGTCT-3'-induced IL12 production in C57BL/6 mouse pretreated before up to 48 hrs of induction at 10 mg/kg, sc; type: functional, organism-based; parameters: dose 10 mg/kg
Procedure, shortened: (§2)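 C57BL/6 mice received antagonist or control 10 mg/kg sc, either with TLR9 agonist 0.25 mg/kg sc or up to 48 h before it. Serum IL-12 was measured 2 h after agonist. Two or three independent experiments; mean ± SEM, Student's t test versus PBS.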

Mus musculus [12] = test: Inhibition of 5'-TCTGACRTTCT-X-TCTTRCAGTCT-3'-induced IL12 production in C57BL/6 mouse at 10 mg/kg, sc; type: functional, organism-based; parameters: dose 10 mg/kg; procedure, shortened: as §2

Row | Activity [3] | Activity [6] | Activity [10] | SMILES | Activity (Mus musculus [1]) | Activity (Mus musculus [2]) | Activity (Mus musculus [4]) | Activity (Mus musculus [5]) | Activity (Mus musculus [7]) | Activity (Mus musculus [8]) | Activity (Mus musculus [9]) | Activity (PBMC) | Activity (Mus musculus [11]) | Activity (Mus musculus [12])
1 | Active | Active | – | Cc1cn([C@H]2C[C@H](OP(=O)(S)OC[C@H]3O[C@@H](n4ccc(N)nc4=O)C[C@@H]3OP(=O)(S)OC[C@H]3O[C@@H](n4cc(C)c(=O)[nH]c4=O)C[C@@H]3OP(=O)(S)OC[C@H]3O[C@@H](n4cnc5c(=O)[nH]c(N)nc54)C[C@@H]3OP(=O)(S)OC[C@H]3O[C@@H](n4cnc5c(N)ncnc54)C[C@@H]3OP(=O)(S)OC[C@H]3O[C@@H](n4ccc(N)nc4=O)C[C@@H]3OP(=O)(S)OC[C@H]3O[C@@H](n4ccc5c(N)ncnc54)C[C@@H]3OP(=O)(S)OC[C@H]3O[C@@H](n4cc(C)c(=O)[nH]c4=O)C[C@@H]3OP(=O)(S)OC[C@H]3O[C@@H](n4cc(C)c(=O)[nH]c4=O)C[C@@H]3OP(=O)(S)OC[C@H]3O[C@@H](n4ccc(N)nc4=O)C[C@@H]3OP(=O)(S)OC[C@H]3O[C@@H](n4cc(C)c(=O)[nH]c4=O)C[C@@H]3OP(=O)(S)OCC(O)COP(=O)(S)O[C@H]3C[C@H](n4cc(C)c(=O)[nH]c4=O)O[C@@H]3COP(=O)(S)O[C@H]3C[C@H](n4ccc(N)nc4=O)O[C@@H]3COP(=O)(S)O[C@H]3C[C@H](n4cc(C)c(=O)[nH]c4=O)O[C@@H]3COP(=O)(S)O[C@H]3C[C@H](n4cc(C)c(=O)[nH]c4=O)O[C@@H]3COP(=O)(S)O[C@H]3C[C@H](n4ccc5c(=O)[nH]c(N)nc54)O[C@@H]3COP(=O)(S)O[C@H]3C[C@H](n4ccc(N)nc4=O)O[C@@H]3COP(=O)(S)O[C@H]3C[C@H](n4cnc5c(N)ncnc54)O[C@@H]3COP(=O)(S)O[C@H]3C[C@H](n4cnc5c(=O)[nH]c(N)nc54)O[C@@H]3COP(=O)(S)O[C@H]3C[C@H](n4cc(C)c(=O)[nH]c4=O)O[C@@H]3COP(=O)(S)O[C@H]3C[C@H](n4ccc(N)nc4=O)O[C@@H]3COP(=O)(S)O[C@H]3C[C@H](n4cc(C)c(=O)[nH]c4=O)O[C@@H]3CO)[C@@H](CO)O2)c(=O)[nH]c1=O (stereo not given in full) | Active | Active | Active | Active | Active | Active | Active | – | – | –
2 | – | inactive | Active | CO[C@@H]1[C@H](OP(=O)(S)OC[C@H]2O[C@@H](n3ccc(N)nc3=O)C[C@@H]2OP(=O)(S)OC[C@H]2O[C@@H](n3cnc4c(=O)[nH]c(N)nc43)C[C@@H]2OP(=O)(S)OC[C@H]2O[C@@H](n3cc(C)c(=O)[nH]c3=O)C[C@@H]2OP(=O)(S)OC[C@H]2O[C@@H](n3cc(C)c(=O)[nH]c3=O)C[C@@H]2OP(=O)(S)OC[C@H]2O[C@@H](n3ccc(N)nc3=O)C[C@@H]2OP(=O)(S)OC[C@H]2O[C@@H](n3cc(C)c(=O)[nH]c3=O)C[C@@H]2OP(=O)(S)OC[C@H]2O[C@@H](n3ccc(N)nc3=O)C[C@@H]2OP(=O)(S)OC[C@H]2O[C@@H](n3cc(C)c(=O)[nH]c3=O)C[C@@H]2OP(=O)(S)OC[C@H]2O[C@@H](n3cnc4c(=O)[nH]c(N)nc43)C[C@@H]2OP(=O)(S)OC[C@H]2O[C@@H](n3cc(C)c(=O)[nH]c3=O)C[C@@H]2O)[C@@H](COP(=O)(S)O[C@H]2[C@@H](OC)[C@H](n3cnc4c(=O)[nH]c(N)nc43)O[C@@H]2COP(=O)(S)O[C@H]2C[C@H](n3cc(C)c(=O)[nH]c3=O)O[C@@H]2COP(=O)(S)O[C@H]2C[C@H](n3ccc(N)nc3=O)O[C@@H]2COP(=O)(S)O[C@H]2C[C@H](n3cc(C)c(=O)[nH]c3=O)O[C@@H]2COP(=O)(S)O[C@H]2C[C@H](n3cnc4c(N)ncnc43)O[C@@H]2COP(=O)(S)O[C@H]2C[C@H](n3cc(C)c(=O)[nH]c3=O)O[C@@H]2COP(=O)(S)O[C@@H]2C[C@@H](n3ccc(N)nc3=O)O[C@H]2CO)O[C@H]1n1ccc(=O)[nH]c1=O (stereo not given in full) | – | – | – | – | – | – | – | Active | – | –
3 | – | inactive | – | CO[C@@H]1[C@H](OP(=O)(S)OC[C@H]2O[C@@H](n3cnc4c(N)ncnc43)[C@H](OC)[C@@H]2OP(=O)(S)OC[C@H]2O[C@@H](n3ccc(N)nc3=O)C[C@@H]2OP(=O)(S)OC[C@H]2O[C@@H](n3ccc(N)nc3=O)C[C@@H]2OP(=O)(S)OC[C@H]2O[C@@H](n3cc(C)c(=O)[nH]c3=O)C[C@@H]2OP(=O)(S)OC[C@H]2O[C@@H](n3cc(C)c(=O)[nH]c3=O)C[C@@H]2OP(=O)(S)OC[C@H]2O[C@@H](n3ccc(N)nc3=O)C[C@@H]2OP(=O)(S)OC[C@H]2O[C@@H](n3cc(C)c(=O)[nH]c3=O)C[C@@H]2OP(=O)(S)OC[C@H]2O[C@@H](n3ccc(N)nc3=O)C[C@@H]2OP(=O)(S)OC[C@H]2O[C@@H](n3cc(C)c(=O)[nH]c3=O)C[C@@H]2OP(=O)(S)OC[C@H]2O[C@@H](n3cnc4c(=O)[nH]c(N)nc43)C[C@@H]2OP(=O)(S)OC[C@H]2O[C@@H](n3cc(C)c(=O)[nH]c3=O)C[C@@H]2O)[C@@H](COP(=O)(S)O[C@H]2C[C@H](n3cc(C)c(=O)[nH]c3=O)O[C@@H]2COP(=O)(S)O[C@H]2[C@@H](O)[C@H](n3ccc(N)nc3=O)O[C@@H]2COP(=O)(S)O[C@H]2C[C@H](n3cc(C)c(=O)[nH]c3=O)O[C@@H]2COP(=O)(S)O[C@H]2C[C@H](n3cnc4c(N)ncnc43)O[C@@H]2COP(=O)(S)O[C@H]2C[C@H](n3cc(C)c(=O)[nH]c3=O)O[C@@H]2COP(=O)(S)O[C@@H]2C[C@@H](n3ccc(N)nc3=O)O[C@H]2CO)O[C@H]1n1ccc(N)nc1=O (stereo not given in full) | – | – | – | – | – | – | – | – | inactive | inactive
